This excerpt belongs to a sample that is enriched for hits.
UPR CHOP act: activators of apoptotic arm of unfolded protein response (CHOP) | AID 449763 | CHO-CHOP luciferase reporter, UPR activation, luminescence; percent of tunicamycin response over DMSO baseline | actives 0.34% (n = 330,000) | activation, % at 10 µM;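 active = at 10 µM dose, activation of 40% or more, normalized to positive control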;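 note: 100% = tunicamycin at 10 µg/mL and 0% = DMSO alone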
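Dosing – one dose, 10 µM in 0.5% DMSO · System – CHO-CHOP cells, stable luciferase reporter of PERK-eIF2a-CHOP signalling · Input – 500 cells/well · Control set – tunicamycin 10 µg/mL final as positive, DMSO-only wells as negative · Timing – 6 h compound treatment, 37 °C · Measure – % activation vs tunicamycin · Technique – luminescence read with Steady-Glo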
p-CIP stab down: lowers stability of the mouse p/CIP coactivator protein; Q05BA5; F442A p/CIP-EGFP cells, EGFP fluorescence, 16 h; decrease of EGFP signal, % at 10 µM; actives 0.01% (n = 290,000); AID 1984;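 active = EGFP signal decrease of at least 30% at 10 µM or well 3 SD below plate mean, unless failing retest; inactive = the rest, including hits failing retest or dose response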
Dynein cargo inh: dynein cargo transport inhibition; 3617.4 mouse cells, GR-EGFP nuclear translocation imaging; test concentration mostly 20 µM; stimulated with dexamethasone, 1 µM; hits give low values; z-score, hits read low; actives 0.47% (n = 220,000);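 active = plate z-score of nuclear minus cytoplasmic receptor signal below a set negative limit, without overly bright fluorescence or cell loss, cut at about -3.5 in these data, passing the limit was not always enough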;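 note: z-score of nuclear minus cytoplasmic ring GR-EGFP intensity difference per well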
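Also added: dexamethasone, 1.0 µM final. Medium: tet-free, stripped-serum medium. Detection: fixed, Hoechst-stained cells imaged at 10x for EGFP. Read-out: nuclear-to-cytoplasmic GR-EGFP distribution per well. Times: induction 48 h, compound 1 h, agonist 30 min.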
Beta2AR agonist: activates human beta-2 adrenergic receptor causing internalization; P07550; Am2.2-beta2AR cells, FAP receptor internalization, flow cytometry; response, % (test concentration not listed); actives 0.43% (n = 340,000);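 active = response above a set limit, near 3 SD of response in nonfluorescent compounds, cut at about 42% in these data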
CHOP inh: inhibitors of CHOP induction in ER stress response. inhibition, % at 10 µM. AID 2732. CHO-K1 CHOP-promoter luciferase, tunicamycin-induced, 15-18 h. actives 3.8% (n = 220,000);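 active = compounds that reduced the stress-induced luciferase reporter signal by more than about 70% of percent inhibition, limit read from the data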;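 note: 0% = tunicamycin plus vehicle and 100% = wells without tunicamycin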
XBP1 UPR activ: adaptive UPR (XBP1) activation | CHO-XBP1 luciferase reporter, IRE1-XBP1 UPR activation, luminescence; percent of tunicamycin response, DMSO as zero | activation, % at 20 µM | actives 0.33% (n = 330,000);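 active = versus positive control, 20 µM dose yields 30% or more activation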;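 note: 100% = tunicamycin at 10 µg/mL and 0% = DMSO only wells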
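Material: CHO-XBP1 cells stably carrying IRE1-XBP1-driven luciferase reporter / Amount: 1000 cells per well / Compound: 20 µM, 1% DMSO / Times: 6 h treatment, 37 °C / Detection: luciferase luminescence / Measure: % activation of reporter signal versus tunicamycin and DMSO controls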
An asterisk follows results filed as active; x = no result shown.

SMILES	UPR CHOP act	p-CIP stab down	Dynein cargo inh	Beta2AR agonist	CHOP inh	XBP1 UPR activ
COc1ccc(CNCCc2c[nH]c3ccccc23)c(OC)c1OC	2	6	x	11	x	1
Cc1sc(-n2c(C)cc(C=C3C(=O)NC(=O)NC3=O)c2C)c(C#N)c1C	2	-20	-0.27	x	80*	15
COc1ccc(CC(C)NC2CCCCCC2)cc1 (stereo not drawn)	-1	-6	x	2	x	0
COc1cc2c(cc1/C=C/[N+](=O)[O-])OCO2	x	-14	-2.8	41	93*	x
CC1CCC(C(C)C)C(OC(=O)Cn2c(COc3ccccc3)[n+](C)c3ccccc32)C1 (stereo not drawn)	2	-14	-1	11	92*	23
CCN(CCCl)c1cc(CN(C)C)cc(NC(=O)c2ccc(C(=O)Nc3cc(CN(C)C)cc(N(CC)CCCl)c3)cc2)c1	x	x	x	47*	x	x
C=C1C(=O)OC2CC(C)C3C=CC(=O)C3(C)C(O)C12 (stereo not drawn)	x	x	x	22	x	x
CCOc1cc(CNCCc2c[nH]c3ccccc23)cc(Cl)c1OC	-3	-2	-0.51	16	89*	-2
CCCNC(=O)c1c(N)n(Cc2ccco2)c2nc3ccccc3nc12	1	-9	0.0089	x	83*	0
CN1C(=O)/C(=C/C=C/c2ccco2)C(=O)NC1=S	0	-9	-0.76	58*	3	1
Oc1ccc2c3c1O[C@H]1[C@@H](O)CC[C@@]4(O)C(C2)N(CC2CCC2)CCC314 (stereo partly drawn)	x	x	x	x	-8	x
CC(C)c1oc(=O)cc2c1[C@@H](O)[C@H]1OC(=O)[C@@]3(C)C[C@@H](O)[C@@H](O)[C@@]2(C)C13 (stereo partly drawn)	0	-1	0.29	75*	13	5
COC(=O)CC(NC(=S)N1CC2C[C@@H](C1)Cn1c2cccc1=O)C(=O)OC (stereo partly drawn)	1	-4	x	-3	x	3
C=CCn1cc(C=C2C(=O)NC(=O)NC2=O)c2ccccc21	1	-7	x	-92	x	0
O=C1NC(=O)C(=Cc2ccc(-c3ccc(F)cc3O)o2)C(=O)N1	13	-16	x	42*	x	9
CCOc1ccccc1OCC(=O)Nc1ccc(Cl)cc1C(=O)c1ccccc1	-1	1	0.57	6	16	-3
Cc1ccc(/C=C2/C(=O)NC(=O)N(Cc3ccc(F)cc3)C2=O)o1	5	-2	-0.05	x	89*	13
O=C1NC(=O)C(=Cc2ccc(-c3ccc(S(=O)(=O)N4CCOCC4)cc3)o2)C(=O)N1	-2	-7	x	-2	x	1
CCN1C(=O)/C(=C\c2ccc([N+](=O)[O-])s2)C(=O)NC1=S	x	-3	-4.7*	x	-88	x
NC(CP(=O)(O)O)C(=O)O (stereo not drawn)	x	x	x	x	-25	x
CCCn1c(=O)c2[nH]c(C3CCCC3)nc2n(CCCOC(=O)c2ccc(S(=O)(=O)F)cc2)c1=O	x	x	x	x	0	x
O=C(O)[C@@H]1CCN1	x	x	x	x	6	x
CCCNC(=O)N1[C@H]2CC[C@@H]1C(C(=O)OC)=C(c1cc3ccccc3s1)C2	2	x	x	-5	x	-2
CC(C)CCn1c(N)c(C(=O)NCc2cccs2)c2nc3ccccc3nc21	1	-10	3.6	4	96*	3

Bioassay records (PubChem BioAssay)
